Assay [1] is filed under the species Rattus norvegicus. Briefly: Percent decrease in triglyceride (TG) after 7 days at 0.05 percent in the diet of SD male rats in comparison to control animals. The class given is functional. The procedure, abridged:
(§1)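 Normal SD male rats, five per group. Compound mixed into CE-2 powder diet at 50 mg/100 g (mg %), fed ad libitum for 7 days; controls received plain CE-2 powder. Total serum cholesterol measured by the Zak method and triglyceride by the Van Handel method after the feeding period. Activity expressed as percent depression versus the control-group mean. Single experiments.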

Assay [2] is filed under the species Rattus norvegicus. Briefly: Percent decrease in serum cholesterol (Cho) after 7 days at 0.05 percent in the diet of SD male rats in comparison to control animals. The class given is functional. Put shortly: as §1

Molecules are shown by their SMILES.

Turning to `CCCCCOC(=O)Cc1nc(-c2ccccc2)oc1-c1ccsc1`, the Reduction in assay [1] is listed as 30%; in assay [2], 20%.

As to `CCCCCOC(=O)Cc1nc(-c2ccc(F)cc2)oc1-c1ccsc1`, the Reduction in assay [1] was found to be 20%; in assay [2], 13%.

As for `CCOC(=O)Cc1nc(-c2ccc(Br)cc2)oc1-c1ccc(F)cc1`, the Reduction in assay [1] was -5%; in assay [2], 12%.

On to `O=C(OCc1nc(-c2ccc(F)cc2)oc1-c1ccsc1)c1cccnc1`, for which the Reduction in assay [1] was found to be 17%; in assay [2], 0%.

Regarding `CCOC(=O)Cc1nc(-c2ccccc2)oc1-c1cccs1`, the Reduction is 7% in assay [1] and 11% in assay [2].

For `O=C(O)Cc1nc(-c2ccc(Cl)c(Cl)c2)oc1-c1ccsc1`, the Reduction is listed as 34% in assay [1] and 9% in assay [2].

`CCOC(=O)Cc1nc(-c2ccc(Cl)cc2)oc1-c1ccc(Br)s1`: the Reduction was found to be 20% in assay [1] and 0% in assay [2].

`NC(=O)Cc1nc(-c2ccc(F)cc2)oc1-c1ccsc1`: the Reduction amounted to 13% in assay [1] and 19% in assay [2].

As for `O=C(O)Cc1nc(-c2ccsc2)oc1-c1ccc(F)cc1`, the Reduction in assay [1] is on record as 31%; in assay [2] it was 13%.

Regarding `O=C(O)Cc1nc(-c2ccc(Br)cc2)oc1-c1ccccc1`, the results for the Reduction in assay [1] and in assay [2] were -14% and 4%, respectively.

As to `O=C(O)Cc1nc(-c2ccccc2)oc1-c1ccsc1`, the results for the Reduction in assay [1] and in assay [2] were 41% and 15%, respectively.

Take `COC(=O)Cc1nc(-c2ccc(Cl)cc2)oc1-c1ccsc1`: the Reduction in assay [1] is listed as 29%; in assay [2], 14%.

Regarding `CCN(CC)C(=O)Cc1nc(-c2ccc(F)cc2)oc1-c1ccsc1`, the figures for the Reduction in assay [1] and in assay [2] were 2% and -2%, respectively.

Regarding `CCOC(=O)Cc1nc(-c2ccc(C)cc2)oc1-c1ccsc1`, the Reduction in assay [1] came to 4%; in assay [2], 5%.

Take `CCOC(=O)Cc1nc(-c2ccc(C)cc2)oc1-c1ccccc1`: the figures for the Reduction in assay [1] and in assay [2] were -18% and 5%, respectively.

As to `CC(C)OC(=O)Cc1nc(-c2ccc(Cl)cc2)oc1-c1ccsc1`, the figures for the Reduction in assay [1] and in assay [2] were 29% and 9%, respectively.

Consider `O=C(O)Cc1nc(-c2ccccc2)oc1-c1ccccc1`, for which the Reduction came to 20% in assay [1] and 6% in assay [2].

Regarding `COc1ccc(-c2nc(CC(=O)O)c(-c3ccsc3)o2)cc1`, the Reduction in assay [1] was found to be 26%; in assay [2], 3%.

Regarding `CCCCCOC(=O)Cc1nc(-c2ccc(Cl)cc2)oc1-c1ccsc1`, the figures for the Reduction in assay [1] and in assay [2] were 45% and 19%, respectively.

For the compound `O=C(O)Cc1nc(-c2ccccc2Cl)oc1-c1ccsc1`, the Reduction in assay [1] is given as 22%; in assay [2] it was 1%.

As to `CCCCOC(=O)Cc1nc(-c2ccc(Cl)cc2)oc1-c1ccsc1`, the Reduction came out at 17% in assay [1] and 22% in assay [2].

For `CCOC(=O)Cc1nc(-c2ccc(F)cc2)oc1-c1cccs1`, the Reduction is listed as 31% in assay [1] and 17% in assay [2].

For the compound `CCOC(=O)Cc1nc(-c2ccc(Cl)cc2)oc1-c1cccs1`, the Reduction in assay [1] was -10%; in assay [2] it was 15%.

For the compound `OCc1nc(-c2ccc(F)cc2)oc1-c1ccsc1`, the values for the Reduction in assay [1] and in assay [2] were -34% and -10%, respectively.

As for `CCCCNC(=O)Cc1nc(-c2ccc(F)cc2)oc1-c1ccsc1`, the Reduction is given as 13% in assay [1] and -8% in assay [2].

In the case of `CCOC(=O)Cc1nc(-c2ccc(F)cc2)oc1-c1ccccc1`, the Reduction is -4% in assay [1] and 3% in assay [2].

As to `O=C(O)Cc1nc(-c2ccc(Cl)cc2)oc1-c1ccccc1`, the Reduction in assay [1] was 14%; in assay [2], 6%.

On to `O=C(O)Cc1nc(-c2ccc(F)cc2)oc1-c1cccs1`, for which the values for the Reduction in assay [1] and in assay [2] were 27% and 17%, respectively.

Consider `O=C(OCCc1nc(-c2ccc(F)cc2)oc1-c1ccsc1)c1cccnc1`, for which the Reduction in assay [1] was 3%; in assay [2], -2%.

In the case of `CCOC(=O)Cc1nc(-c2ccc(F)cc2)oc1-c1ccc(F)cc1`, the Reduction in assay [1] turned out to be 39%; in assay [2], 7%.

For the compound `CCOC(=O)Cc1nc(-c2ccc(OC)cc2)oc1-c1ccccc1`, the Reduction stood at 15% in assay [1] and 0% in assay [2].

On to `CCOC(=O)Cc1nc(-c2ccc(Cl)cc2)oc1-c1ccccc1`, for which the Reduction in assay [1] is recorded as -12%; in assay [2], 7%.

On to `C=CCOC(=O)Cc1nc(-c2ccc(Cl)cc2)oc1-c1ccsc1`, for which the Reduction in assay [1] is listed as 39%; in assay [2], 11%.

As for `CCOC(=O)Cc1nc(-c2ccc(Br)cc2)oc1-c1ccccc1`, the results for the Reduction in assay [1] and in assay [2] were -7% and 10%, respectively.

In the case of `Cc1ccc(-c2nc(CC(=O)O)c(-c3ccsc3)o2)cc1`, the Reduction in assay [1] amounted to 14%; in assay [2], 9%.

Regarding `CCOC(=O)CCc1nc(-c2ccc(Cl)cc2)oc1-c1ccsc1`, the Reduction in assay [1] is recorded as 34%; in assay [2], 0%.

As for `CCOC(=O)Cc1nc(-c2ccccc2Cl)oc1-c1ccsc1`, the Reduction in assay [1] is 15%; in assay [2], -5%.

Regarding `O=C(O)c1ncoc1-c1ccccc1`, the Reduction in assay [1] is reported as 11%; in assay [2] it was 2%.

As for `CCOC(=O)Cc1nc(-c2ccc(F)cc2)oc1-c1ccsc1`, the Reduction in assay [1] came out at 41%; in assay [2], 19%.

Regarding `CCOC(=O)C(C)c1nc(-c2ccc(F)cc2)oc1-c1ccsc1` (stereo not given), the Reduction in assay [1] is reported as 19%; in assay [2], 6%.

As for `CCOC(=O)Cc1nc(-c2ccsc2)oc1-c1ccc(F)cc1`, the Reduction was 15% in assay [1] and 11% in assay [2].

On to `CCOC(=O)Cc1nc(-c2ccc(OC)cc2)oc1-c1ccsc1`, for which the Reduction in assay [1] is given as 0%; in assay [2], 4%.

For the compound `O=C(O)Cc1nc(-c2ccc(Cl)cc2)oc1-c1cccs1`, the Reduction in assay [1] worked out at 38%; in assay [2], 16%.

As for `O=C(Cc1nc(-c2ccc(Cl)cc2)oc1-c1ccsc1)OCc1cccnc1`, the Reduction in assay [1] worked out at 3%; in assay [2], 13%.

For `NC(=O)Cc1nc(-c2ccccc2)oc1-c1ccsc1`, the results for the Reduction in assay [1] and in assay [2] were 3% and 20%, respectively.

In the case of `CCOC(=O)c1nc(-c2ccccc2)oc1-c1ccccc1`, the Reduction is -30% in assay [1] and 9% in assay [2].

With `O=C(O)Cc1nc(-c2ccccc2)oc1-c1cccs1`, the Reduction is given as 28% in assay [1] and -4% in assay [2].

On to `CCCCCCCCCCCCOC(=O)Cc1nc(-c2ccc(F)cc2)oc1-c1ccsc1`, for which the Reduction came out at 34% in assay [1] and 18% in assay [2].

As for `O=C(O)Cc1nc(-c2cccc(Cl)c2)oc1-c1ccsc1`, the Reduction in assay [1] amounted to 38%; in assay [2] it was 7%.

As for `CCOC(=O)Cc1nc(-c2ccc(Cl)cc2)oc1-c1ccc(F)cc1`, the Reduction came out at 3% in assay [1] and 22% in assay [2].

Take `CCOC(=O)Cc1nc(-c2cccc(Cl)c2)oc1-c1ccsc1`: the Reduction is reported as 61% in assay [1] and 8% in assay [2].

Turning to `CC(C)OC(=O)Cc1nc(-c2ccc(F)cc2)oc1-c1ccsc1`, the Reduction in assay [1] stood at 27%; in assay [2] it was 8%.

As for `O=C(O)CCc1nc(-c2ccc(Cl)cc2)oc1-c1ccsc1`, the Reduction in assay [1] turned out to be 51%; in assay [2] it was 5%.

As to `O=C(O)Cc1nc(-c2ccc(Cl)cc2)oc1-c1ccsc1`, the Reduction in assay [1] is recorded as 43%; in assay [2], 16%.

Regarding `CCOC(=O)Cc1nc(-c2ccc(Cl)c(Cl)c2)oc1-c1ccsc1`, the Reduction was determined as 17% in assay [1] and 14% in assay [2].

Take `CCOC(=O)Cc1nc(-c2cc(OC)c(OC)c(OC)c2)oc1-c1ccccc1`: the results for the Reduction in assay [1] and in assay [2] were -19% and 0%, respectively.

As for `O=C(Cc1nc(-c2ccc(Cl)cc2)oc1-c1ccsc1)OCC(O)CO` (stereo not given), the Reduction is 43% in assay [1] and 15% in assay [2].

With `Cc1ccc(-c2oc(-c3ccc(Cl)cc3)nc2CC(=O)O)s1`, the Reduction in assay [1] is recorded as -4%; in assay [2], 9%.

For `CC(C(=O)O)c1nc(-c2ccc(F)cc2)oc1-c1ccsc1` (stereo not given), the results for the Reduction in assay [1] and in assay [2] were 40% and 6%, respectively.

`CCc1nc(-c2ccc(F)cc2)oc1-c1ccsc1`: the Reduction was 20% in assay [1] and -4% in assay [2].

Regarding `CCCCOC(=O)Cc1nc(-c2ccc(F)cc2)oc1-c1ccsc1`, the Reduction in assay [1] was 19%; in assay [2], 20%.

Regarding `COC(=O)c1nc(-c2ccc(F)cc2)oc1-c1ccsc1`, the values for the Reduction in assay [1] and in assay [2] were 16% and 5%, respectively.

Take `CCCCOC(=O)Cc1nc(-c2ccccc2)oc1-c1ccsc1`: the values for the Reduction in assay [1] and in assay [2] were 21% and 15%, respectively.

As to `CCOC(=O)Cc1nc(-c2ccccc2)oc1-c1ccccc1`, the Reduction in assay [1] was determined as 6%; in assay [2] it was 13%.

For the compound `C=CCc1nc(-c2ccc(F)cc2)oc1-c1ccsc1`, the Reduction is 3% in assay [1] and -2% in assay [2].

In the case of `CCOC(=O)Cc1nc(-c2ccccc2)oc1-c1ccsc1`, the Reduction worked out at 41% in assay [1] and 15% in assay [2].

Regarding `CCOC(=O)Cc1nc(-c2ccc(Cl)cc2)oc1-c1ccc(C)s1`, the Reduction in assay [1] is given as 39%; in assay [2] it was 4%.

As for `CCNC(=O)Cc1nc(-c2ccc(F)cc2)oc1-c1ccsc1`, the values for the Reduction in assay [1] and in assay [2] were 23% and -5%, respectively.

With `NC(=O)Cc1nc(-c2ccc(Cl)cc2)oc1-c1ccsc1`, the figures for the Reduction in assay [1] and in assay [2] were 12% and 16%, respectively.

On to `OCCc1nc(-c2ccc(F)cc2)oc1-c1ccsc1`, for which the Reduction in assay [1] is 1%; in assay [2] it was 4%.

The record behind these values is ChEMBL document CHEMBL1123452, “Synthesis and hypolipidemic activities of 5-thienyl-4-oxazoleacetic acid derivatives” (1986).
